We go through five compounds from paper PMC11838921 (Journal of agricultural and food chemistry, 2024).

One data set relates to antiphenamacril mAb. The data set is described as follows: ic-ELISA for sensitivity and specificity of the mAb. The class given is binding, Balb/c mice. The note with it: for Cross-reactivity: CR = IC50(analyte)/IC50(structural analogue) x 100%; for IC50: ic-ELISA, standards in 10% methanol-PBS. The method in brief:
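Ic-ELISA with purified mAb (ascites, Protein G column). Phenamacril standards at 0–500 ng/mL (500 to 1.95 in twofold steps) in 10% methanol-PBS; 50 μL standard and 50 μL mAb per well. IC50 taken as sensitivity. Cross-reactivity run with four methoxyacrylate analogues: IC50(analyte)/IC50(analogue) × 100%.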

Data set [1] relates to Au@PDA-mAb probe. Put plainly: dual-readout immunochromatographic strip. The class given is binding. A digest of the protocol: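 Standards and analogues at 0.63–20 ng/mL in PBS with 10% methanol were applied to the strip sample pad (100 μL). Au@PDA-mAb probe sat on the conjugate pad. T line held phenamacril-OVA plus QDs-OVA; C line held anti-mouse IgG. Colour read by eye as T-line red loss against the C line. Fluorescence read as green T-line intensity under UV.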

Data set [2] has as its system Au@PDA-mAb probe. The data set is described as follows: dr-ICGA on wheat flour samples. The class given is binding. To be noted: n = 5. A digest of the protocol: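 Phenamacril-free flour (5 g, confirmed by LC-MS/MS) in 10 mL ultrapure water, vortexed 2 min, spiked with standard to 0.0125–0.20 mg/kg; water-only blank at 0 mg/kg. Residue redissolved in 1 mL 10% methanol-PBS, then diluted 10-fold. 100 μL applied to the strip. Read by eye as −, ± or +, with cut-offs <0.05, 0.05–0.1 and >0.1 mg/kg.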

For the next data set, the system named is antisera. Put plainly: ic-ELISA of antiserum of the immunized mouse. The class given is binding, Balb/c mice. The note with it: phenamacril at 1 μg/mL, mouse used for fusion (titer 80,000). On the technique in general: In an ELISA, binding on a coated surface is turned into a signal by an enzyme label.
For data set [3] the following is noted: Jiangxi red soil; cited from earlier work.
For data set [4] the following is noted: activated sludge; cited from earlier work.

As a reminder, the IC50 is the point on the concentration scale where inhibition reaches its midpoint. The low end stands for greater potency, the high end for weaker potency. Turning to `CO/C=C(/C(=O)OC)c1ccccc1Oc1cc(Oc2ccccc2C#N)ncn1` [Azoxystrobin], in the data set with antiphenamacril mAb, the Cross-reactivity is reported as <0.35% and the half-maximal inhibitory concentration (IC50) is >5,000 ng/mL. In the data set with antiphenamacril mAb (listed as azoxystrobin), the Cross-reactivity was < 0.35%.

As to `COc1c(F)c(F)c(C(=O)NCc2ncc(C(F)(F)F)cc2Cl)c(F)c1F` [Fluopimomide], in the data set with antiphenamacril mAb, the Cross-reactivity is <0.35% and the IC50 is given as >5,000 ng/mL. The Cross-reactivity in the data set with antiphenamacril mAb (listed as fluopimomide) is < 0.35%.

Consider `CCOC(=O)C(C#N)=C(N)c1ccccc1` [Phenamacril, 2-cyano-3-amino-3-phenylacrylic acetate], for which, in the data set on antiphenamacril mAb, the Cross-reactivity is 100%. In addition, the concentration for half-maximal inhibition (IC50) with antiphenamacril mAb was 17.46 ng/mL. Also, in the data set on Au@PDA-mAb probe [1] (20 ng/mL loaded, visual and UV readout), the “reaction on the T line of the dual-readout strip” value is “strong positive reaction on the T line”. Besides, the “limit of detection (cutoff value)” value in the data set on Au@PDA-mAb probe [1] (dr-ICGA, colorimetric and fluorescent readout, within 10 min) was 5 ng/mL. Besides, the “dr-ICGA visual result (dilute 10 times)” value is “−, −, −, −, −,” with Au@PDA-mAb probe [2] (wheat flour spiked 0.0125 mg/kg); “−, ± , −, ± , −,” in the data set with Au@PDA-mAb probe [2] (wheat flour spiked 0.025 mg/kg); “±, ± , ± , ± , ± ,” in the data set on Au@PDA-mAb probe [2] (wheat flour spiked 0.05 mg/kg); “±, + , + , + , + ,” with Au@PDA-mAb probe [2] (wheat flour spiked 0.1 mg/kg); “+, + , + , + , + ,” with Au@PDA-mAb probe [2] (wheat flour spiked 0.2 mg/kg). In addition, the inhibition rate result in the data set on antisera is recorded as “approximately 70.8%”. Moreover, in data set [3], the mobility in soil result is listed as “moderately mobile”. In data set [4], the degradation result is recorded as “degrades slowly”.

In the case of `CO/C=C(/C(=O)OC)c1ccccc1COc1cccc(C(F)(F)F)n1` [Picoxystrobin], the Cross-reactivity is reported as <0.35% with antiphenamacril mAb and < 0.35% in the data set with antiphenamacril mAb (listed as picoxystrobin). Further, the IC50 with antiphenamacril mAb is reported as >5,000 ng/mL.

For the compound `COC(=O)N(OC)c1ccccc1COc1ccn(-c2ccc(Cl)cc2)n1` [Pyraclostrobin], in the data set with antiphenamacril mAb, the Cross-reactivity is listed as <0.35% and the half-inhibitory concentration (IC50) is >5,000 ng/mL. For the same compound, the Cross-reactivity with antiphenamacril mAb (listed as pyraclostrobin) was < 0.35%.
